In ChEMBL document CHEMBL1145535, “Clonal diversity and resistance mechanisms in tetracycline-nonsusceptible Streptococcus pneumoniae isolates in Poland” (2007):
≈ marks a conversion by molar mass, not a printed value.

Tests used:
Assay type in all cases: functional
Streptococcus pneumoniae [1] = assay: Antimicrobial activity against Streptococcus pneumoniae ATCC 49619
Method in brief: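 MICs determined by broth microdilution as recommended by CLSI. Agents tested included tetracycline, doxycycline, penicillin G, erythromycin and chloramphenicol. Tigecycline results were interpreted against FDA breakpoints.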

Streptococcus pneumoniae [2] = assay: Antimicrobial susceptibility of tetracycline-resistant Streptococcus pneumoniae from respiratory tract disease patient assessed as percent susceptible isolates
Method in brief: (§1)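 MICs determined for all tetracycline-resistant isolates by broth microdilution per CLSI recommendations. Agents tested included tetracycline, doxycycline, penicillin G, erythromycin and chloramphenicol. FDA breakpoints were applied to categorize tigecycline results.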

Streptococcus pneumoniae [3] = assay: Antimicrobial susceptibility of tetracycline-resistant Streptococcus pneumoniae from respiratory tract disease patient assessed as percent resistant isolates; method in brief: as §1

For `CC1(C)S[C@@H]2[C@H](NC(=O)Cc3ccccc3)C(=O)N2[C@H]1C(=O)O` [PENICILLIN G], the MIC50 (Streptococcus pneumoniae [1]) was 0.015 µg/mL (≈ 0.0449 µM), the MIC90 (Streptococcus pneumoniae [1]) was 2 µg/mL (≈ 5.98 µM) and the Activity (Streptococcus pneumoniae [2]) was 74%. The Activity (Streptococcus pneumoniae [3]) was 14.9%.

For `CN[C@H](CC(C)C)C(=O)N[C@H]1C(=O)N[C@@H](CC(N)=O)C(=O)N[C@H]2C(=O)N[C@H]3C(=O)N[C@H](C(=O)N[C@H](C(=O)O)c4cc(O)cc(O)c4-c4cc3ccc4O)[C@H](O)c3ccc(c(Cl)c3)Oc3cc2cc(c3O[C@@H]2O[C@H](CO)[C@@H](O)[C@H](O)[C@H]2O[C@H]2C[C@](C)(N)[C@H](O)[C@H](C)O2)Oc2ccc(cc2Cl)[C@H]1O` [VANCOMYCIN], the MIC50 (Streptococcus pneumoniae [1]) was 0.25 µg/mL (≈ 0.173 µM), the MIC90 (Streptococcus pneumoniae [1]) was 0.5 µg/mL (≈ 0.345 µM) and the Activity (Streptococcus pneumoniae [2]) was 100%.

Compound `CO/N=C(\C(=O)N[C@@H]1C(=O)N2C(C(=O)O)=C(COC(C)=O)CS[C@H]12)c1csc(N)n1` [CEFOTAXIME] has an MIC50 (Streptococcus pneumoniae [1]) of 0.015 µg/mL (≈ 0.0329 µM), an MIC90 (Streptococcus pneumoniae [1]) of 1 µg/mL (≈ 2.2 µM) and an Activity (Streptococcus pneumoniae [2]) of 93.8%. For the same compound, the Activity (Streptococcus pneumoniae [3]) was 2.1%.

For `CC[C@H]1OC(=O)[C@H](C)[C@@H](O[C@H]2C[C@@](C)(OC)[C@@H](O)[C@H](C)O2)[C@H](C)[C@@H](O[C@@H]2O[C@H](C)C[C@H](N(C)C)[C@H]2O)[C@](C)(O)C[C@@H](C)C(=O)[C@H](C)[C@@H](O)[C@]1(C)O` [ERYTHROMYCIN], the MIC50 (Streptococcus pneumoniae [1]) was ≤ 0.25 µg/mL, the MIC90 (Streptococcus pneumoniae [1]) was > 16 µg/mL and the Activity (Streptococcus pneumoniae [2]) was 72.4%. The Activity (Streptococcus pneumoniae [3]) was 26.4%.

In the case of `CO[C@H]1/C=C/O[C@@]2(C)Oc3c(C)c(O)c4c(O)c(c(/C=N/N5CCN(C)CC5)c(O)c4c3C2=O)NC(=O)/C(C)=C\C=C\[C@H](C)[C@H](O)[C@@H](C)[C@@H](O)[C@@H](C)[C@H](OC(C)=O)[C@@H]1C` [RIFAMPIN], the MIC50 (Streptococcus pneumoniae [1]) is reported as ≤ 0.03 µg/mL, the MIC90 (Streptococcus pneumoniae [1]) is reported as ≤ 0.03 µg/mL and the Activity (Streptococcus pneumoniae [2]) is reported as 98.8%. It also gave an Activity (Streptococcus pneumoniae [3]) of 0.8%.

For `CC(=O)NC[C@H]1CN(c2ccc(N3CCOCC3)c(F)c2)C(=O)O1` [LINEZOLID], the MIC50 (Streptococcus pneumoniae [1]) was 1 µg/mL (≈ 2.96 µM), the MIC90 (Streptococcus pneumoniae [1]) was 1 µg/mL (≈ 2.96 µM) and the Activity (Streptococcus pneumoniae [2]) was 100%.

With `COc1cc(Cc2cnc(N)nc2N)cc(OC)c1OC` [TRIMETHOPRIM] the MIC50 (Streptococcus pneumoniae [1]) was 2 µg/mL (≈ 6.89 µM), the MIC90 (Streptococcus pneumoniae [1]) was 8 µg/mL (≈ 27.6 µM) and the Activity (Streptococcus pneumoniae [2]) was 30.2%. It also gave an Activity (Streptococcus pneumoniae [3]) of 38.4%.

`CCC[C@@H]1C[C@@H](C(=O)N[C@@H]([C@H]2O[C@H](SC)[C@H](O)[C@@H](O)[C@H]2O)[C@H](C)Cl)N(C)C1` [CLINDAMYCIN] was tested, and the MIC50 (Streptococcus pneumoniae [1]) was ≤ 0.03 µg/mL, the MIC90 (Streptococcus pneumoniae [1]) was > 4 µg/mL and the Activity (Streptococcus pneumoniae [2]) was 76.9%. The Activity (Streptococcus pneumoniae [3]) was 23.1%.

With `C[C@@H](O)[C@H]1C(=O)N2C(C(=O)O)=C(S[C@@H]3CN[C@H](C(=O)N(C)C)C3)[C@H](C)[C@H]12` [MEROPENEM] the MIC50 (Streptococcus pneumoniae [1]) was ≤ 0.015 µg/mL, the MIC90 (Streptococcus pneumoniae [1]) was 0.5 µg/mL (≈ 1.3 µM) and the Activity (Streptococcus pneumoniae [2]) was 86.8%. The Activity (Streptococcus pneumoniae [3]) was 0.4%.

`C[C@H]1c2cccc(O)c2C(=O)C2=C(O)[C@]3(O)C(=O)C(C(N)=O)=C(O)[C@@H](N(C)C)[C@@H]3[C@@H](O)[C@@H]21.O` [DOXYCYCLINE] was tested, and the MIC50 (Streptococcus pneumoniae [1]) was 4 µg/mL, the MIC90 (Streptococcus pneumoniae [1]) was 8 µg/mL and the Activity (Streptococcus pneumoniae [2]) was 19.9%. For the same compound, the Activity (Streptococcus pneumoniae [3]) was 25.2%.

For `C[C@H]1COc2c(N3CCN(C)CC3)c(F)cc3c(=O)c(C(=O)O)cn1c23.C[C@H]1COc2c(N3CCN(C)CC3)c(F)cc3c(=O)c(C(=O)O)cn1c23.O` [LEVOFLOXACIN], the MIC50 (Streptococcus pneumoniae [1]) was 1 µg/mL, the MIC90 (Streptococcus pneumoniae [1]) was 1 µg/mL and the Activity (Streptococcus pneumoniae [2]) was 98.8%. For the same compound, the Activity (Streptococcus pneumoniae [3]) was 0.4%.

`CC[C@H]1OC(=O)[C@H](C)C(=O)[C@H](C)[C@@H](O[C@@H]2O[C@H](C)C[C@H](N(C)C)[C@H]2O)[C@](C)(OC)C[C@@H](C)C(=O)[C@H](C)[C@H]2N(CCCCn3cnc(-c4cccnc4)c3)C(=O)O[C@]12C` [TELITHROMYCIN] was tested, and the MIC50 (Streptococcus pneumoniae [1]) was ≤ 0.015 µg/mL, the MIC90 (Streptococcus pneumoniae [1]) was ≤ 0.015 µg/mL and the Activity (Streptococcus pneumoniae [2]) was 98.8%. The Activity (Streptococcus pneumoniae [3]) was 0.4%.

In the case of `O=C(N[C@H](CO)[C@H](O)c1ccc([N+](=O)[O-])cc1)C(Cl)Cl` [CHLORAMPHENICOL], the MIC50 (Streptococcus pneumoniae [1]) is reported as 4 µg/mL (≈ 12.4 µM), the MIC90 (Streptococcus pneumoniae [1]) is reported as 16 µg/mL (≈ 49.5 µM) and the Activity (Streptococcus pneumoniae [2]) is reported as 70.7%. It also gave an Activity (Streptococcus pneumoniae [3]) of 39.2%.

For `CN(C)c1cc(NC(=O)CNC(C)(C)C)c(O)c2c1C[C@H]1C[C@H]3[C@H](N(C)C)C(O)=C(C(N)=O)C(=O)[C@@]3(O)C(O)=C1C2=O` [TIGECYCLINE], the MIC50 (Streptococcus pneumoniae [1]) was 0.015 µg/mL (≈ 0.0256 µM), the MIC90 (Streptococcus pneumoniae [1]) was 0.03 µg/mL (≈ 0.0512 µM) and the Activity (Streptococcus pneumoniae [2]) was 100%.

`CN(C)c1ccc(O)c2c1C[C@H]1C[C@H]3[C@H](N(C)C)C(O)=C(C(N)=O)C(=O)[C@@]3(O)C(O)=C1C2=O` [MINOCYCLINE] showed an MIC50 (Streptococcus pneumoniae [1]) of 4 µg/mL (≈ 8.74 µM), an MIC90 (Streptococcus pneumoniae [1]) of 8 µg/mL (≈ 17.5 µM) and an Activity (Streptococcus pneumoniae [2]) of 24.4%. It also gave an Activity (Streptococcus pneumoniae [3]) of 38.8%.

`CN(C)[C@@H]1C(O)=C(C(N)=O)C(=O)[C@@]2(O)C(O)=C3C(=O)c4c(O)cccc4[C@@](C)(O)[C@H]3C[C@@H]12` [TETRACYCLINE] was tested, and the MIC50 (Streptococcus pneumoniae [1]) was 32 µg/mL (≈ 72 µM), the MIC90 (Streptococcus pneumoniae [1]) was 64 µg/mL (≈ 144 µM) and the Activity (Streptococcus pneumoniae [3]) was 100%.
